# PubChem BioAssay
# A number with no mark means an inactive call. This is one part of the list. Activity calls are given as the source filed them.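 Rule for the calls, unless noted: active = primary screen active, with duplicate mean exceeding buffer control mean plus 3 SD of buffer wells (cut at about 28% in these data); inactive = the rest.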
# Experiments:
# [1] = nonspecific flux increase, KCNQ1-free cells – parental CHO cells, counter-screen for KCNQ1 potentiator project (AID 493006;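 active = duplicate-averaged activation above buffer control mean plus 5 SD of those controls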); conditions: parental CHO-K1 cells, FluxOR thallium flux, at 10 µM; stronger effect = higher value
# Procedure, shortened: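 Benchmarks – buffer and R-L3 controls · Assay system – untransfected host CHO-K1 cells with FluxOR thallium dye · Measure – fluorescence change ratio scaled 0% buffer, 100% R-L3 · Technique – kinetic thallium-flux fluorescence · Timing – overnight 37 °C plating, 90 min RT dye, 20 min compound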
# [2] = molecular target: Potassium voltage-gated channel subfamily KQT member 1 (Homo sapiens) (UniProt P51787); experiment: enhancement of KCNQ1 channel thallium flux – FluxOR thallium flux, CHO cells, duplicates, confirmation (AID 493007;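 active = potentiation averaged over duplicate wells exceeding buffer-only control mean by more than 3 SD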;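 for outcome: cells depolarized by a potassium plus thallium sulfate stimulus after compound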); conditions: KCNQ1 cell line, FluxOR thallium flux fluorescence, at 10 µM; stronger effect = higher value, % of reference activator effect, buffer zero
# Potassium voltage-gated channel subfamily KQT member 1 (Homo sapiens), sequence (P51787 whole entry, looked up): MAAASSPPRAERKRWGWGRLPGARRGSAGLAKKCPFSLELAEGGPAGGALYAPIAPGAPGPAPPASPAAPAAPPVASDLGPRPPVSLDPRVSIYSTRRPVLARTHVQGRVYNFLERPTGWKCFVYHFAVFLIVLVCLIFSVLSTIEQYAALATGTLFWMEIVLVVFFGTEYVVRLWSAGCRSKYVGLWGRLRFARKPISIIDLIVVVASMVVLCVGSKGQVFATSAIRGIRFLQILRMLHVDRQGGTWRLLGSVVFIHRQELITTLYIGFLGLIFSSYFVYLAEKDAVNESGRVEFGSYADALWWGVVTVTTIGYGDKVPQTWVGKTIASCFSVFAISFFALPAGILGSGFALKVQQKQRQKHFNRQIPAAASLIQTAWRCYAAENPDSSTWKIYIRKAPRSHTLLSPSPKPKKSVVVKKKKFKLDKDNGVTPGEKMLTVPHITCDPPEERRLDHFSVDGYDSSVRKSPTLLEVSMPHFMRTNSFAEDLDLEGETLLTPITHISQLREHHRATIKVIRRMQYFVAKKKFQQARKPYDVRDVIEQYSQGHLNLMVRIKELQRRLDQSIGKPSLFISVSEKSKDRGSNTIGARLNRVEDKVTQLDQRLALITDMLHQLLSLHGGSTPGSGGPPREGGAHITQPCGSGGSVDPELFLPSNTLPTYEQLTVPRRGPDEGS
# Procedure, shortened: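 Material: CHO cells stably expressing the KCNQ1 potassium channel / Times: dye 90 min then compound 20 min, both at room temperature / Detection: kinetic thallium influx fluorescence with FluxOR dye, 10 s baseline, 110 s post-stimulus / Benchmarks: buffer-only wells as 0% and R-L3 activator as 100% / Replicates: each compound tested in duplicate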
# [3] = molecular target: Potassium voltage-gated channel subfamily KQT member 2 (Rattus norvegicus) (UniProt O88943); experiment: KCNQ2 thallium flux enhancement – KCNQ2-CHO-K1 cells, selectivity assay for KCNQ1 potentiator project (AID 493009;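 active = mean duplicate potentiation above the buffer control mean plus 5 SD of buffer wells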;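 note: assay conditions were tuned for KCNQ1 rather than KCNQ2 modulators; signal is max minus min fluorescence divided by baseline after thallium stimulus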); conditions: FluxOR thallium flux fluorescence, at 10 µM; stronger effect = higher value, scaled: buffer 0, activator control 100
# Potassium voltage-gated channel subfamily KQT member 2 (Rattus norvegicus), sequence (O88943 whole entry, looked up): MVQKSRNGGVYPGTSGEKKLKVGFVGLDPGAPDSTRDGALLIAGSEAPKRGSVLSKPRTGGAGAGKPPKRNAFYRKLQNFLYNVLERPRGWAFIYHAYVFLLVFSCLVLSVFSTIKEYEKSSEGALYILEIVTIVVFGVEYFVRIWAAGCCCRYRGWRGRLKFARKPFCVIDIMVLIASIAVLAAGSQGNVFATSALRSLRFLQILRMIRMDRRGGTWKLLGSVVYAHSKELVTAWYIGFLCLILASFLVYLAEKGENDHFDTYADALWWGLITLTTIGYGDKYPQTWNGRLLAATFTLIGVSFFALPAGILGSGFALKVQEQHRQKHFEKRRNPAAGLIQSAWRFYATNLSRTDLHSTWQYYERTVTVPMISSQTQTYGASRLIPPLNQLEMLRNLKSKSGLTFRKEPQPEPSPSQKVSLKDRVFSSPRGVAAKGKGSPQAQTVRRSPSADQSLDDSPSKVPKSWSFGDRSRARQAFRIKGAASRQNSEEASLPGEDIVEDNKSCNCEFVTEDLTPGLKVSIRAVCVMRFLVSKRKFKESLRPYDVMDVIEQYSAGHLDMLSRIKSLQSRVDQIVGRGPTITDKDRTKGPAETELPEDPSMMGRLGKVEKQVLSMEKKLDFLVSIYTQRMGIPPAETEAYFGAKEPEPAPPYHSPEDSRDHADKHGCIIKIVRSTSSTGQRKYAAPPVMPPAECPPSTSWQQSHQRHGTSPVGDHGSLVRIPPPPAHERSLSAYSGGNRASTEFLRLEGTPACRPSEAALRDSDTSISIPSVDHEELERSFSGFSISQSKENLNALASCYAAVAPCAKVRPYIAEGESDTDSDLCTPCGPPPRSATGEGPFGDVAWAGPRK
# [4] = molecular target: Potassium voltage-gated channel subfamily KQT member 1 (Homo sapiens) (UniProt P51787); experiment: KCNQ1 activators by electrophysiology – IonWorks patch clamp, KCNQ1-CHO cells, orthogonal assay for KCNQ1 potentiator project, confirmation (AID 493184;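 active = current rise at least 3 SD above the untreated control mean in each of two repeat wells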); conditions: automated patch clamp current, at 10 µM; stronger effect = higher value
# Procedure, shortened: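 Probe or stimulus: depolarizing pulse to +40 mV from -90 mV; Material: CHO cells carrying KCNQ1; Compound: one dose, 10 µM final; Signal: automated voltage clamp, amphotericin B perforated patch; Read-out basis: percent current increase versus pre-compound level; Buffer or medium: pH 7.4 external bath; Replication: duplicates.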
# [5] = molecular target: T1, Potassium voltage-gated channel subfamily E member 1 (Homo sapiens) + Potassium voltage-gated channel subfamily KQT member 1 (Homo sapiens) (UniProt P15382+P51787); experiment: KCNQ1-E1 channel activation – thallium flux, CHO-K1 KCNQ1/E1 cells, selectivity assay for KCNQ1 potentiator project, confirmation (AID 493186;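 active = mean duplicate activation above the buffer control mean plus 5 SD of those controls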); conditions: FluxOR thallium flux, at 10 µM; stronger effect = higher value
# T1 sequence (P51787 whole entry, looked up): as the sequence (P51787 whole entry, looked up) above
# Procedure, shortened: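 system = KCNQ1/E1-expressing stable CHO-K1 cell line | doses = single compound concentration per well | times = dye 90 min, compound 20 min, room temperature | measured by = FluxOR Tl+ flux fluorescence, kinetic read | evaluation = fluorescence rise relative to baseline, as percent of R-L3 response above buffer | controls = buffer and R-L3 | replicates = duplicate wells per compound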
# [6] = molecular target: Potassium voltage-gated channel subfamily KQT member 1 (Homo sapiens) (UniProt P51787); experiment: blockers of human KCNQ1 channel – cell-based, Tl flux, duplicate, confirmation (AID 588353); conditions: KCNQ1 cell line, FluxOR thallium flux fluorescence, at 10 µM, stronger effect = higher value;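 note: 0% = buffer control ratio and 100% = XE991 inhibitor control ratio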
# Procedure, shortened: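 Assay system – KCNQ1 CHO cells · Probe or stimulus – Tl2SO4 plus K2SO4 stimulus, each 12.5 mM in 5x stock · Times – dye loading 90 min, compound 20 min, both room temperature · Signal – kinetic FluxOR thallium-sensitive dye fluorescence, 10 s baseline, 110 s post-stimulus · Measure – percent inhibition of fluorescence change ratio, scaled buffer to XE991 · Repeats – duplicate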
# [7] = nonspecific activity in CHO-K1 cells without KCNQ1 – parental CHO cells, Tl flux, counter-screen for KCNQ1 inhibitor project (AID 588366;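 active = mean of duplicate thallium-flux fluorescence ratios in parental host cells more than 5 SD below the buffer control mean, cut at about 0.38 in these data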;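 note: ratio is peak minus minimum fluorescence divided by baseline fluorescence; actives read low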); conditions: parental CHO-K1, FluxOR thallium flux fluorescence ratio; at 10 µM; stronger effect = lower value; zero means no signal rise above baseline
# Procedure, shortened: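 System: parental CHO-K1 cells lacking KCNQ1 channel expression. Probe or stimulus: depolarizing K2SO4 plus Tl2SO4 stimulus, each 12.5 mM in 5x stock. Times: 90 min dye load, 20 min compound, room temperature. Measured by: real-time thallium-sensitive FluxOR dye fluorescence reading. Read-out: baseline-normalized fluorescence amplitude ratio, averaged over duplicates. Repeats: duplicates.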
# [8] = molecular target: Potassium voltage-gated channel subfamily KQT member 1 (Homo sapiens) (UniProt P51787); experiment: block of human KCNQ1 potassium current – cell-based, automated electrophysiology, orthogonal assay, confirmation (AID 624120;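 active = KCNQ1 current drop exceeding 3 SD of negative control wells, seen in both duplicate runs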); conditions: KCNQ1-CHO cells, automated patch clamp current; at 10 µM
# Procedure, shortened: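 Assay system: KCNQ1-expressing CHO cells. Medium: external buffer at pH 7.4. Doses: single test compound dose of 10 µM final. Detection: amphotericin-perforated automated patch clamp. Evaluation: percent change in steady-state +40 mV current, post- versus pre-compound. Benchmarks: negative controls.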
# [9] = molecular target: Potassium voltage-gated channel subfamily KQT member 2 (Rattus norvegicus) (UniProt O88943); experiment: block of rat KCNQ2 potassium channel – cell-based, selectivity assay for KCNQ1 inhibitor project (AID 651746;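 active = mean percent inhibition of the KCNQ2 thallium signal more than 5 SD above the buffer-only control wells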;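 for inhibition: 0% = buffer control wells and 100% = XE-991 inhibitor control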); conditions: KCNQ2 cells, FluxOR thallium flux fluorescence, at 10 µM; stronger effect = higher value
# [10] = molecular target: T1, Potassium voltage-gated channel subfamily E member 1 (Homo sapiens) + Potassium voltage-gated channel subfamily KQT member 1 (Homo sapiens); experiment: block of human IKs channel complex – CHO-K1 cells, thallium flux, FluxOR, selectivity assay for KCNQ1 inhibitor project (AID 652147;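 active = mean percent inhibition of duplicate wells above the buffer-only control mean plus 3 SD of those controls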;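 for inhibition: 0% = buffer only wells and 100% = XE-991 inhibitor control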); conditions: KCNQ1/KCNE1 cells, FluxOR thallium flux fluorescence, at 10 µM; stronger effect = higher value
# Procedure, shortened: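 Test system: cells expressing KCNQ1/KCNE1 channels; Probe or stimulus: Tl2SO4 plus K2SO4 stimulus, each 12.5 mM in 5x stock; Times: 20 min compound pre-incubation at room temperature; Technique: kinetic FluxOR thallium-sensitive fluorescence, 1 Hz sampling, 150 s post-stimulus.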
compound,measurement,setting,value
Cc1ccc(C(=O)C2=C(O)C(=O)N(CCCN3CCOCC3)C23C(=O)N(C)c2ccccc23)o1 (stereo unspecified),outcome,[1],inactive
same,outcome,[2],inactive
same,outcome,[3],inactive
same,outcome,[4],inactive
same,outcome,[5],inactive
Cn1c(SCC(=O)NC2CC2)nnc1-c1cccs1,outcome,[1],inactive
same,outcome,[2],inactive
same,outcome,[3],inactive
same,outcome,[4],inactive
same,outcome,[5],inactive
Clc1ccc(C2=Nn3c(nnc3-c3n[nH]c4c3CCC4)SC2)cc1Cl,outcome,[1],inactive
same,outcome,[2],inactive
same,outcome,[3],inactive
same,outcome,[4],inactive
same,outcome,[5],inactive
CCOC(=O)N1CCN(C(=S)NC(=O)c2ccc(Br)cc2)CC1,outcome,[1],inactive
same,outcome,[2],inactive
same,outcome,[3],inactive
same,outcome,[4],inactive
same,outcome,[5],inactive
COc1cc(/C=N/Nc2nc(N3CCCC3)nc(N3CCCC3)n2)ccc1OCc1ccccc1F,outcome,[1],inactive
same,outcome,[2],inactive
same,outcome,[3],inactive
same,outcome,[4],inactive
same,outcome,[5],inactive
Cc1cc(C)c2c(n1)nn1c(NCCCN(C)C)cc(C)nc21,outcome,[1],inactive
same,outcome,[2],inactive
same,outcome,[3],inactive
same,outcome,[4],inactive
same,outcome,[5],inactive
CCCSc1ncnc2c1oc1ccccc12,outcome,[1],inactive
same,outcome,[2],inactive
same,outcome,[3],inactive
same,outcome,[4],inactive
same,outcome,[5],inactive
C/C(=N\Nc1nc(C)c(C)s1)c1ccc([N+](=O)[O-])cc1,outcome,[1],inactive
same,potentiation,[2],43% (active)
same,potentiation,[3],150% (active)
same,outcome,[4],inactive
same,outcome,[5],inactive
CCN(c1ccccc1)S(=O)(=O)c1ccc(NC(=S)NC(=O)c2ccc(Br)o2)cc1,outcome,[1],inactive
same,potentiation,[2],76% (active)
same,potentiation,[3],168% (active)
same,outcome,[4],inactive
same,outcome,[5],inactive
COc1ccc(-c2csc(NC(=S)NC(=O)c3cccs3)n2)cc1Br,outcome,[1],inactive
same,outcome,[2],inactive
same,outcome,[3],inactive
same,outcome,[4],inactive
same,outcome,[5],inactive
COCc1cc(C)nc(NCCO)c1C#N,outcome,[1],inactive
same,outcome,[2],inactive
same,outcome,[3],inactive
same,outcome,[4],inactive
same,outcome,[5],inactive
Cn1nnc(NC(=O)C(c2ccccc2)c2ccccc2)n1,outcome,[1],inactive
same,outcome,[2],inactive
same,outcome,[3],inactive
same,outcome,[4],inactive
same,outcome,[5],inactive
O=C(NC(=S)Nc1ccc(Cl)cn1)c1cccs1,outcome,[1],inactive
same,outcome,[2],inactive
same,outcome,[3],inactive
same,outcome,[4],inactive
same,outcome,[5],inactive
Fc1ccc(-n2cc(-c3ccccc3)c3c(=S)nc[nH]c32)cc1,outcome,[1],inactive
same,potentiation,[2],108% (active)
same,outcome,[3],inactive
same,outcome,[4],inactive
same,outcome,[5],inactive
N=c1sccn1CC(=O)Nc1ccc(S(=O)(=O)N2CCOCC2)cc1,outcome,[1],inactive
same,outcome,[2],inactive
same,outcome,[3],inactive
same,outcome,[4],inactive
same,outcome,[5],inactive
CCOC(=O)N1CCN(C(=O)C2CCN(c3ncnc4c3sc3cccc(F)c34)CC2)CC1,inhibition,[6],109% (active)
same,fluorescence ratio (Tl flux),[7],0.427
same,outcome,[8],active
same,inhibition,[9],105% (active)
same,inhibition,[10],90% (active)
Cn1nccc1C(=O)NC1CCCc2c1cnn2-c1ccc(F)cc1F (stereo unspecified),inhibition,[6],90% (active)
same,fluorescence ratio (Tl flux),[7],0.47
same,outcome,[8],inactive
same,inhibition,[9],60.3% (active)
same,outcome,[10],inactive
COC(=O)c1cc(NC(=O)c2cc(C(C)(C)C)nn2Cc2cccc(C)c2)ccc1N1CCOCC1,inhibition,[6],77% (active)
same,fluorescence ratio (Tl flux),[7],0.333 (active)
same,inhibition,[9],80.3% (active)
same,inhibition,[10],154% (active)
COc1ccc(-c2csc3ncnc(N4CCN(S(=O)(=O)c5cccc(F)c5)CC4)c23)cc1,inhibition,[6],92.5% (active)
same,fluorescence ratio (Tl flux),[7],0.403
same,outcome,[8],inactive
same,inhibition,[9],77% (active)
same,inhibition,[10],122% (active)
CC(C)(CCl)C(=O)Nc1ccc(Sc2ccc(F)cc2)cc1,inhibition,[6],166% (active)
same,fluorescence ratio (Tl flux),[7],0.393
same,inhibition,[9],111% (active)
Cc1nc(N2CCN(c3ccccn3)CC2)c2c(C)c(C(=O)Nc3ccc(F)c(Cl)c3)sc2n1,inhibition,[6],160% (active)
same,fluorescence ratio (Tl flux),[7],0.345 (active)
same,inhibition,[9],124% (active)
Cc1ccc(S(=O)(=O)Nc2ccc3ncccc3c2)cc1,inhibition,[6],76.5% (active)
same,fluorescence ratio (Tl flux),[7],0.499
same,outcome,[9],inactive
same,outcome,[10],inactive
O=C1CCCN1CCCNC(=S)Nc1ccc(F)c(Cl)c1,inhibition,[6],51% (active)
same,fluorescence ratio (Tl flux),[7],0.445
same,inhibition,[9],72.7% (active)
same,inhibition,[10],58.5% (active)
Cc1cc(C)cc(NC(=O)NC2CCCCCCC2)c1,inhibition,[6],146% (active)
same,fluorescence ratio (Tl flux),[7],0.465
same,outcome,[8],active
same,outcome,[9],inactive
same,inhibition,[10],164% (active)
COc1ccc(Cl)cc1NC(=O)C(C)N1CCc2ccccc21 (stereo unspecified),inhibition,[6],114% (active)
same,fluorescence ratio (Tl flux),[7],0.428
same,outcome,[8],inactive
same,inhibition,[9],91% (active)
same,inhibition,[10],132% (active)
CC(C)OCCCNc1ncnc2c1[nH]c1ccc(F)cc12,inhibition,[6],95.5% (active)
same,fluorescence ratio (Tl flux),[7],0.443
same,outcome,[8],active
same,outcome,[9],inactive
same,outcome,[10],inactive
Cc1cccc(-c2nc3ccc(C(=O)NCCN4CCN(C)CC4)cc3nc2-c2cccc(C)c2)c1,inhibition,[6],63% (active)
same,fluorescence ratio (Tl flux),[7],0.34 (active)
same,inhibition,[9],107% (active)
same,inhibition,[10],118% (active)
O=C(Nc1ccc(Cl)c(Cl)c1)N1CC=C(c2ccccc2)CC1,inhibition,[6],122% (active)
same,fluorescence ratio (Tl flux),[7],0.411
same,outcome,[8],inactive
same,inhibition,[9],110% (active)
same,inhibition,[10],134% (active)
CCN(CC)CC(=O)Nc1sc2c(c1C(=O)c1ccccc1C)CCC2,inhibition,[6],104% (active)
same,fluorescence ratio (Tl flux),[7],0.444
same,outcome,[8],inactive
same,inhibition,[9],89% (active)
same,inhibition,[10],168% (active)
CCOC(=O)c1ccc(NC(=O)Cn2cnc3cc(C)c(C)cc32)cc1,inhibition,[6],60% (active)
same,fluorescence ratio (Tl flux),[7],0.481
same,outcome,[9],inactive
same,inhibition,[10],55% (active)
C=CCOC(=O)C1=C(C)NC(SCC(=O)OCC)=C(C#N)C1c1ccc(C)cc1 (stereo unspecified),inhibition,[6],124% (active)
same,fluorescence ratio (Tl flux),[7],0.425
same,outcome,[8],active
same,inhibition,[9],115% (active)
same,inhibition,[10],160% (active)
